Laboratory results: ChEMBL document CHEMBL2203116, “Synthesis and evaluation of novel carbon-11 labeled oxopurine analogues for positron emission tomography imaging of translocator protein (18 kDa) in peripheral organs” (J Med Chem, 2011)

How the values were obtained:
Lung [1] = test: Drug uptake in Sprague-Dawley rat lung at 0.13 nmol, iv pretreated with unlabeled (R)-PK11195 by PET scanning; format: ADME, organism-based; conditions: in vivo
In short: (§1)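 Male Sprague-Dawley rats (6–8 weeks old), isoflurane-anesthetized, prone. ROIs on lung, heart, kidney, liver, small intestine and cardiac blood pool. Uptake decay-corrected to injection time and expressed as SUV (body-weight normalized). n = 4, mean ± SD.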

Heart [2] = test: Drug uptake in Sprague-Dawley rat heart at 0.13 nmol, iv pretreated with unlabeled (R)-PK11195 by PET scanning; format: ADME, organism-based; conditions: in vivo
In short: (§2)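 Isoflurane-anesthetized Sprague-Dawley rats underwent 30-min PET after iv [11C]radioligand, with unlabeled blocker given iv 1 min before tracer. Blockers were (R)-PK11195 at 3.0 mg/kg or AC-5216 at 1.0 mg/kg in 300 μL saline with 10% ethanol and 5% polysorbate 80. Regional uptake was decay-corrected SUV (n = 4).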

Kidney [3] = test: Drug uptake in Sprague-Dawley rat kidney at 0.13 nmol, iv pretreated with unlabeled (R)-PK11195 by PET scanning; format: ADME, organism-based; conditions: in vivo; in short: as §2
Lung [4] = test: Drug uptake in Sprague-Dawley rat lung at 0.13 nmol, iv pretreated with unlabeled AC-5216 by PET scanning; format: ADME, organism-based; conditions: in vivo; in short: as §1
Heart [5] = test: Drug uptake in Sprague-Dawley rat heart at 0.13 nmol, iv pretreated with unlabeled AC-5216 by PET scanning; format: ADME, organism-based; conditions: in vivo; in short: as §2
Kidney [6] = test: Drug uptake in Sprague-Dawley rat kidney at 0.13 nmol, iv pretreated with unlabeled AC-5216 by PET scanning; format: ADME, organism-based; conditions: in vivo; in short: as §1
Liver [7] = test: Drug uptake in Sprague-Dawley rat liver at 0.13 nmol, iv pretreated with unlabeled (R)-PK11195 measured after 27.5 mins by PET scanning relative to control; format: ADME, organism-based; conditions: in vivo
In short: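 Male Sprague-Dawley rats, 6-8 weeks old, under isoflurane, prone. An unlabeled TSPO blocking ligand (3.0 mg/kg) was injected 1 min before the iv radioligand (16-18 MBq/200 μL). A liver ROI was decay-corrected and expressed as SUV normalized to injected activity and body weight. The 27.5-min value was compared with unblocked controls; n = 4.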

Liver [8] = test: Drug uptake in Sprague-Dawley rat liver at 0.13 nmol, iv pretreated with unlabeled AC-5216 measured after 27.5 mins by PET scanning relative to control; format: ADME, organism-based; conditions: in vivo
In short: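 Male Sprague-Dawley rats, 6-8 weeks, isoflurane-anesthetized. A blocking TSPO ligand (1.0 mg/kg, in 300 μL saline with 10% ethanol and 5% polysorbate 80) was injected 1 min before iv radioligand (16-18 MBq/200 μL). Liver ROI as decay-corrected SUV (injected activity, body weight), 27.5-min value versus controls; n = 4.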

Blood [9] = test: Drug uptake in Sprague-Dawley rat cardiac blood pool at 0.13 nmol, iv after 27.5 mins by PET scanning; format: ADME, organism-based; conditions: in vivo
In short: (§3)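 Isoflurane-anesthetized male Sprague-Dawley rats lay prone and received an iv bolus of [11C]radioligand in 200 μL. 3D list-mode emission scans ran 30 min from injection. Regions of interest were drawn on the organs and cardiac blood pool. Uptake was decay-corrected to injection time and expressed as SUV (normalized to injected radioactivity and body weight). Values are mean of n = 4.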

Liver [10] = test: Drug uptake in Sprague-Dawley rat liver at 0.13 nmol, iv after 27.5 mins by PET scanning; format: ADME, organism-based; conditions: in vivo; in short: as §1
Lung [11] = test: Drug uptake in Sprague-Dawley rat lung at 0.13 nmol, iv up to 30 mins by PET scanning; format: ADME, organism-based; conditions: in vivo, 0.5 h; in short: as §1
Heart [12] = test: Drug uptake in Sprague-Dawley rat heart at 0.13 nmol, iv up to 30 mins by PET scanning; format: ADME, organism-based; conditions: in vivo, 0.5 h; in short: as §3
Kidney [13] = test: Drug uptake in Sprague-Dawley rat kidney at 0.13 nmol, iv up to 30 mins by PET scanning; format: ADME, organism-based; conditions: in vivo, 0.5 h; in short: as §1
Liver [14] = test: Drug uptake in Sprague-Dawley rat liver at 0.13 nmol, iv up to 30 mins by PET scanning; format: ADME, organism-based; conditions: in vivo, 0.5 h; in short: as §1
Blood [15] = test: Drug uptake in Sprague-Dawley rat cardiac blood pool at 0.13 nmol, iv up to 30 mins by PET scanning; format: ADME, organism-based; conditions: in vivo, 0.5 h; in short: as §3
Intestine = test: Drug uptake in Sprague-Dawley rat small intestine at 0.13 nmol, iv up to 30 mins by PET scanning; format: ADME, organism-based; conditions: in vivo, 0.5 h; in short: as §1
Lung [16] = test: Drug uptake in Sprague-Dawley rat lung at 0.13 nmol, iv after 2 mins by PET scanning; format: ADME, organism-based; conditions: in vivo; in short: as §1
Heart [17] = test: Drug uptake in Sprague-Dawley rat heart at 0.13 nmol, iv after 2 mins by PET scanning; format: ADME, organism-based; conditions: in vivo; in short: as §3
Kidney [18] = test: Drug uptake in Sprague-Dawley rat kidney at 0.13 nmol, iv after 2 mins by PET scanning; format: ADME, organism-based; conditions: in vivo; in short: as §3
Liver [19] = test: Drug uptake in Sprague-Dawley rat liver at 0.13 nmol, iv after 2 mins by PET scanning; format: ADME, organism-based; conditions: in vivo; in short: as §1
Blood [20] = test: Drug uptake in Sprague-Dawley rat cardiac blood pool at 0.13 nmol, iv after 2 mins by PET scanning; format: ADME, organism-based; conditions: in vivo; in short: as §3
Lung [21] = test: Drug uptake in Sprague-Dawley rat lung at 0.13 nmol, iv after 27.5 mins by PET scanning; format: ADME, organism-based; conditions: in vivo; in short: as §1
Heart [22] = test: Drug uptake in Sprague-Dawley rat heart at 0.13 nmol, iv after 27.5 mins by PET scanning; format: ADME, organism-based; conditions: in vivo; in short: as §3
Kidney [23] = test: Drug uptake in Sprague-Dawley rat kidney at 0.13 nmol, iv after 27.5 mins by PET scanning; format: ADME, organism-based; conditions: in vivo; in short: as §3
Translocator protein = Translocator protein (Rattus norvegicus, UniProt P16257); test: Displacement of [11C]-PK-11195 from TPSO in Sprague-Dawley rat brain homogenate after 30 mins by gamma counting; format: tissue-based
[24] = Lipophilicity, log D of the compound in octanol-phosphate buffer at pH 7.4 by shake flask method; format: physicochemical
In short: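 Radioligand (~200000 cpm) shaken with n-octanol (3.0 g) and 0.1 M sodium phosphate buffer pH 7.4 (3.0 g). Vortexed 3 min at room temperature, centrifuged 3500 rpm for 5 min. Phases weighed and counted; organic layer repartitioned until consistent. LogD = log of the cpm/g octanol to cpm/g buffer ratio. Triplicate.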

Sequence of Translocator protein (P16257 whole entry, looked up): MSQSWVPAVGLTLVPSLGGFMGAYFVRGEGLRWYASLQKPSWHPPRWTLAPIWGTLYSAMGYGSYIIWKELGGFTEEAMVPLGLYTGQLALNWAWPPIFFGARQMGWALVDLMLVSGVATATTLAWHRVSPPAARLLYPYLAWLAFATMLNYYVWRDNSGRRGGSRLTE

CN(Cc1cccnc1)C(=O)Cn1c(=O)n([11CH3])c2cnc(-c3ccccc3)nc21
Drug uptake (Lung [1]): Not Active
Drug uptake (Heart [2]): Not Active
Drug uptake (Kidney [3]): Not Active
Drug uptake (Lung [4]): Not Active
Drug uptake (Heart [5]): Not Active
Drug uptake (Kidney [6]): Not Active
fold change (FC) (Liver [7]): 1.5
fold change (FC) (Liver [8]): 1.5
SUV (Blood [9]): 0.4
SUV (Liver [10]): 0.5
Drug uptake (Lung [11]): Active
Drug uptake (Heart [12]): Active
Drug uptake (Kidney [13]): Active
Drug uptake (Liver [14]): Active
Drug uptake (Blood [15]): Active
Drug uptake (Intestine): Active
SUV (Lung [16]): 3.4
SUV (Heart [17]): 4.6
SUV (Kidney [18]): 3.3
SUV (Liver [19]): 1.6
SUV (Blood [20]): 3
SUV (Lung [21]): 0.5
SUV (Heart [22]): 0.9
SUV (Kidney [23]): 1

CN(Cc1cccnc1)C(=O)Cn1c(=O)n(C)c2cnc(-c3ccccc3)nc21
Ki (Translocator protein): 0.04 µM
logD [24]: 1.81

CC[C@@H](C)N(C)C(=O)c1cc2ccccc2c(-c2ccccc2Cl)n1 [(R)PK-11195]
logD [24]: 3.74
